Assay results reported in ChEMBL document CHEMBL1629493, “Synthesis and cytostatic activity of purine nucleosides derivatives of allofuranose” (Eur J Med Chem, 2010).

Columns and labels:
Format in all cases: functional, cell-based
[1] = system: HL-60; assay: Cytostatic activity against human HL60 cells after 24 hrs by colorimetric microculture assay; details: HL-60, 24 h
Outline: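 MTT assay: HL-60 cells seeded at 10⁴ per well, grown 24 h in culture medium, then exposed at 37 °C for 24 h to varying doses of compounds dissolved in DMSO, with DMSO controls. Absorbance read at 595 nm. Viability taken as treated over control absorbance. IC50 derived from concentration-effect curves; means of three experiments with standard deviation.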

[2] = system: HeLa; assay: Cytostatic activity against human HeLa 229 cells after 48 hrs by colorimetric microculture assay
Outline: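 HeLa-229 cells plated at 4 × 10³ per well and cultured 24 h before treatment at 37 °C for 48 h with varying doses in DMSO, DMSO controls included. MTT colour measured at 595 nm. Percent viability relative to control; IC50 from concentration-effect curves. Mean of three experiments, SD given.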

[3] = system: MCF7; assay: Cytostatic activity against human MCF7 cells after 96 hrs by colorimetric microculture assay; details: MCF7, 96 h
Outline: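 MCF-7 cells at 10⁴ per well, preincubated 24 h, then treated at 37 °C for 96 h with varying doses dissolved in DMSO alongside DMSO controls. Read-out: MTT colorimetry at 595 nm, viability as a fraction of control absorbance. IC50 fitted from concentration-effect curves; three experiments, mean with standard deviation.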

Row | SMILES | IC50 [1] [µM] | IC50 [2] [µM] | IC50 [3] [µM]
1 | Nc1ncnc2c1ncn2[C@@H]1O[C@H]([C@H](O)CO)[C@@H](O)[C@H]1O | > 100 | > 100 | > 100
2 | CC(=O)OC[C@@H](OC(C)=O)[C@H]1O[C@@H](n2cnc3c(N)nc(Cl)nc32)[C@H](OC(C)=O)[C@@H]1OC(C)=O | > 100 | > 100 | > 100
3 | OC[C@@H](O)[C@H]1O[C@@H](n2cnc3c(-c4ccccc4)ncnc32)[C@H](O)[C@@H]1O | > 100 | > 100 | > 100
4 | CNc1ncnc2c1ncn2[C@@H]1O[C@H]([C@H](O)CO)[C@@H](O)[C@H]1O | > 100 | > 100 | > 100
5 | OC[C@@H](O)[C@H]1O[C@@H](n2cnc3c(Cl)nc(Cl)nc32)[C@H](O)[C@@H]1O | > 100 | 47.1 | 54.2
6 | CC(=O)OC[C@@H](OC(C)=O)[C@H]1O[C@@H](n2cnc3c(Cl)nc(Cl)nc32)[C@H](OC(C)=O)[C@@H]1OC(C)=O | 16.1 | 24.2 | 22.4
7 | CC(=O)OC[C@@H](OC(C)=O)[C@H]1O[C@@H](n2cnc3c(-c4ccccc4)ncnc32)[C@H](OC(C)=O)[C@@H]1OC(C)=O | > 100 | > 100 | > 100
8 | CNc1nc(Cl)nc2c1ncn2[C@@H]1O[C@H]([C@H](O)CO)[C@@H](O)[C@H]1O | > 100 | > 100 | > 100
9 | CC(=O)OC[C@@H](OC(C)=O)[C@H]1O[C@@H](n2cnc3c(Cl)ncnc32)[C@H](OC(C)=O)[C@@H]1OC(C)=O | 79.3 | > 100 | > 100
10 | OC[C@@H](O)[C@H]1O[C@@H](n2cnc3c(Cl)ncnc32)[C@H](O)[C@@H]1O | > 100 | > 100 | > 100
11 | CC(=O)O[C@H]1[C@@H](OC(C)=O)[C@H](n2cnc3c(Cl)nc(Cl)nc32)O[C@@H]1[C@H](O)CO | 45 | 36.3 | 36.3
12 | Nc1nc(Cl)nc2c1ncn2[C@@H]1O[C@H]([C@H](O)CO)[C@@H](O)[C@H]1O | > 100 | > 100 | > 100
13 | CCOc1nc(Cl)nc2c1ncn2[C@@H]1O[C@H]([C@H](O)CO)[C@@H](O)[C@H]1O | > 100 | > 100 | > 100
